For 28 compounds, Activity results are on record in ChEMBL document CHEMBL4842367, “Strategies toward Discovery of Potent and Orally Bioavailable Proteolysis Targeting Chimera Degraders of Androgen Receptor for the Treatment of Prostate Cancer” (J Med Chem, 2021).

A value given as a limit tells only on which side of the number the result lay.

Holding throughout (type): cell-based
Assay [1] addresses T1, Protein cereblon/Androgen receptor (Homo sapiens, UniProt P10275+Q96SW2). The experiment in a line: Protac activity at CRBN/AR in human VCaP cells assessed as induction of AR degradation at 0.01 uM measured after 24 hrs by western blot analysis relative to control. In short, it runs like this: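 VCaP cells treated 24 h at 1, 10, 100 and 1000 nM; lysed in RIPA with protease/phosphatase inhibitors, run on 4–12% SDS-PAGE, blotted to PVDF. AR bands background-subtracted and normalized to loading control; degradation relative to DMSO, average of three independent experiments.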

Assay [2] has as its target T1, Protein cereblon/Androgen receptor. The experiment in a line: Protac activity at CRBN/AR in human VCaP cells assessed as induction of AR degradation at 0.001 uM measured after 24 hrs by western blot analysis relative to control.
Assay [3] shares this target. Nature of the assay: Protac activity at CRBN/AR in human VCaP cells assessed as induction of AR degradation at 0.1 uM measured after 24 hrs by western blot analysis relative to control.
For assay [4] the target is unchanged. Nature of the assay: Protac activity at CRBN/AR in human VCAP cells assessed as induction of AR degradation at 1 uM by western blot analysis relative to control. As to conditions: time 24.0 hrs.

T1 sequence (P10275 whole entry, looked up): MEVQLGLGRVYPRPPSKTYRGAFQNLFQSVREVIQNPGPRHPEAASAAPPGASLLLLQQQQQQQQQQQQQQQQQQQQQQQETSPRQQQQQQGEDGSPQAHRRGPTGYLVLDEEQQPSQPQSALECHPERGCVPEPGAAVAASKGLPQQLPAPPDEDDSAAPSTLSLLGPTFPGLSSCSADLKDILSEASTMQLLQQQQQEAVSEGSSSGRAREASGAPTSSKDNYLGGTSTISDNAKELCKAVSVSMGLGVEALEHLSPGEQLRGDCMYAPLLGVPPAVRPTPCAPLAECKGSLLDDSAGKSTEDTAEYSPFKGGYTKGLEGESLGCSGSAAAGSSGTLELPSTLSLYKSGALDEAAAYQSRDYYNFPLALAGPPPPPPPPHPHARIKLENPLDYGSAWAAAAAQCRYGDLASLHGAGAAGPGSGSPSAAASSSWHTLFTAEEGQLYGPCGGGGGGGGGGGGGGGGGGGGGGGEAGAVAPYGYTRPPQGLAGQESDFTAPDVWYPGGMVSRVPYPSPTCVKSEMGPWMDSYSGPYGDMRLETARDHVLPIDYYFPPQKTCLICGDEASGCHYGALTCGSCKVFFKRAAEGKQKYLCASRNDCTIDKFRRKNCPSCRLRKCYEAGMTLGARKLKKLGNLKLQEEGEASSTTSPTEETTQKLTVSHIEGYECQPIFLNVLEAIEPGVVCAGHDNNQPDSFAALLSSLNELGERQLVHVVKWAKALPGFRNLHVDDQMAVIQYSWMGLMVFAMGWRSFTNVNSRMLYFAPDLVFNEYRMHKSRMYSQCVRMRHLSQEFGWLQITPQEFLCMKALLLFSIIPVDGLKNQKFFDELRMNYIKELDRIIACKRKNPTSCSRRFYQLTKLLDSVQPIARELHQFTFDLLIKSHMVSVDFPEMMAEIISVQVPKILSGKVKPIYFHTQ
T1 sequence (Q96SW2 whole entry, looked up): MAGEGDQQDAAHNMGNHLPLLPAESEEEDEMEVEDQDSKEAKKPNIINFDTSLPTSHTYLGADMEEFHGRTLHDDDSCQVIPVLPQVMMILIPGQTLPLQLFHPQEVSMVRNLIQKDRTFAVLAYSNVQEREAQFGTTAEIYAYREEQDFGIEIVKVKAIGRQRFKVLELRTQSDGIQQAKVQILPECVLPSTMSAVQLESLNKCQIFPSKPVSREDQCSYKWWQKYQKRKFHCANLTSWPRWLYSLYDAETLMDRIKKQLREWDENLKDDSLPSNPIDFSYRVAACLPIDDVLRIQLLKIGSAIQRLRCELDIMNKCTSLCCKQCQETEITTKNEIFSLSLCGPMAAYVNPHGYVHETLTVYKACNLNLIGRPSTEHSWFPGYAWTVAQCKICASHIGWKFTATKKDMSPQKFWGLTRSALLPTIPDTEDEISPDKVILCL

In the case of `CC1(C)[C@H](NC(=O)c2ccc(N3CCN(CC4CCN(c5ccc6c(c5)C(=O)N(C5CCC(=O)NC5=O)C6=O)CC4)CC3)cc2)C(C)(C)[C@H]1Oc1ccc(C#N)c(C(F)(F)F)c1` (stereo not given in full), the Activity in assay [1] was 45%; in assay [2], 22%; in assay [3] it was 87%; in assay [4], 90%.

With `CC1(C)[C@H](NC(=O)c2ccc(C(=O)N3CCN(C4CN(c5ccc6c(c5)C(=O)N(C5CCC(=O)NC5=O)C6=O)C4)CC3)cc2)C(C)(C)[C@H]1Oc1ccc(C#N)c(Cl)c1` (stereo not given in full), the Activity came out at 83% in assay [1], 71% in assay [2], 95% in assay [3] and 83% in assay [4].

Consider `CC1(C)[C@H](NC(=O)c2ccc(N3CCN(C4CC5(C4)CN(c4ccc6c(c4)C(=O)N(C4CCC(=O)NC4=O)C6=O)C5)CC3)cc2)C(C)(C)[C@H]1Oc1ccc(C#N)c(Cl)c1` (stereo not given in full), for which the Activity worked out at 78% in assay [1], 37% in assay [2], 93% in assay [3] and 88% in assay [4].

Consider `CC1(C)[C@H](NC(=O)c2ccc(C(=O)N3CCN(CC4CCN(c5ccc6c(c5)C(=O)N(C5CCC(=O)NC5=O)C6=O)CC4)CC3)cc2)C(C)(C)[C@H]1Oc1ccc(C#N)c(Cl)c1` (stereo not given in full), for which the Activity was 76% in assay [2] and […] in assay [4].

`CC1(C)[C@H](NC(=O)c2ccc(N3CCN(CCCNc4cccc5c4C(=O)N(C4CCC(=O)NC4=O)C5=O)CC3)cc2)C(C)(C)[C@H]1Oc1ccc(C#N)c(Cl)c1` (stereo not given in full): the Activity in assay [1] is less than 5%; in assay [2] it was less than 5%; in assay [3], less than 5%; in assay [4], 9%.

As for `CC1(C)[C@H](NC(=O)c2ccc(N3CCN(C4CCC5(CC4)CCN(c4ccc6c(c4)C(=O)N(C4CCC(=O)NC4=O)C6=O)CC5)CC3)cc2)C(C)(C)[C@H]1Oc1ccc(C#N)c(Cl)c1` (stereo not given in full), the Activity in assay [1] amounted to 38%; in assay [2], 14%; in assay [3], 67%; in assay [4], 80%.

Take `CC1(C)[C@H](NC(=O)c2ccc(N3CCN(CCCCNc4ccc5c(c4)C(=O)N(C4CCC(=O)NC4=O)C5=O)CC3)cc2)C(C)(C)[C@H]1Oc1ccc(C#N)c(Cl)c1` (stereo not given in full): the Activity in assay [1] came to 63%; in assay [2], 42%; in assay [3] it was 84%; in assay [4], 82%.

As for `CC1(C)[C@H](NC(=O)c2ccc(N3CCN(C4CCC5(CC4)CN(c4ccc6c(c4)C(=O)N(C4CCC(=O)NC4=O)C6=O)C5)CC3)cc2)C(C)(C)[C@H]1Oc1ccc(C#N)c(Cl)c1` (stereo not given in full), the Activity is 48% in assay [1], 15% in assay [2], 73% in assay [3] and 82% in assay [4].

With `CC1(C)[C@H](NC(=O)c2ccc(N3CCN(CC4CC5(CCN(c6ccc7c(c6)C(=O)N(C6CCC(=O)NC6=O)C7=O)C5)C4)CC3)cc2)C(C)(C)[C@H]1Oc1ccc(C#N)c(Cl)c1` (stereo not given in full), the Activity in assay [1] came out at 56%; in assay [2], 16%; in assay [3] it was 71%; in assay [4] it was 51%.

Regarding `CC1(C)[C@H](NC(=O)c2ccc(C(=O)N3CCN(CC4CN(c5ccc6c(c5)C(=O)N(C5CCC(=O)NC5=O)C6=O)C4)CC3)cc2)C(C)(C)[C@H]1Oc1ccc(C#N)c(Cl)c1` (stereo not given in full), the Activity was 92% in assay [1], 65% in assay [2], 96% in assay [3] and 79% in assay [4].

For the compound `CC1(C)[C@H](NC(=O)c2ccc(N3CCN(CCCCCNc4ccc5c(c4)C(=O)N(C4CCC(=O)NC4=O)C5=O)CC3)cc2)C(C)(C)[C@H]1Oc1ccc(C#N)c(Cl)c1` (stereo not given in full), the Activity stood at 59% in assay [1], 12% in assay [2], 85% in assay [3] and 60% in assay [4].

Take `CC1(C)[C@H](NC(=O)c2ccc(N3CCC4(CCC(Nc5ccc6c(c5)C(=O)N(C5CCC(=O)NC5=O)C6=O)CC4)CC3)cc2)C(C)(C)[C@H]1Oc1ccc(C#N)c(Cl)c1` (stereo not given in full): the Activity in assay [1] came out at 30%; in assay [2], 13%; in assay [3] it was 38%; in assay [4] it was 57%.

In the case of `CC1(C)[C@H](NC(=O)c2ccc(N3CCN(CC4CC5(C4)CN(c4ccc6c(c4)C(=O)N(C4CCC(=O)NC4=O)C6=O)C5)CC3)cc2)C(C)(C)[C@H]1Oc1ccc(C#N)c(Cl)c1` (stereo not given in full), the Activity in assay [1] was found to be 82%; in assay [2] it was 30%; in assay [3], 97%; in assay [4], 95%.

For `CC1(C)[C@H](NC(=O)c2ccc(N3CCN(CC4CCN(c5ccc6c(c5)C(=O)N(C5CCC(=O)NC5=O)C6=O)CC4)CC3)cc2)C(C)(C)[C@H]1Oc1cnc(C#N)c(C(F)(F)F)c1` (stereo not given in full), the Activity worked out at 12% in assay [1], 6% in assay [2], 33% in assay [3] and 41% in assay [4].

Take `CC1(C)[C@H](NC(=O)c2ccc(N3CCN(C4CN(c5ccc6c(c5)C(=O)N(C5CCC(=O)NC5=O)C6=O)C4)CC3)cc2)C(C)(C)[C@H]1Oc1ccc(C#N)c(Cl)c1` (stereo not given in full): the Activity was found to be 77% in assay [1], 54% in assay [2], 91% in assay [3] and 73% in assay [4].

Take `CC1(C)[C@H](NC(=O)c2ccc(N3CCN(CCCCNc4cccc5c4C(=O)N(C4CCC(=O)NC4=O)C5=O)CC3)cc2)C(C)(C)[C@H]1Oc1ccc(C#N)c(Cl)c1` (stereo not given in full): the Activity in assay [1] turned out to be 40%; in assay [2] it was 7%; in assay [3], 47%; in assay [4], 32%.

As for `CC1(C)[C@H](NC(=O)c2ccc(NCCCNc3ccc4c(c3)C(=O)N(C3CCC(=O)NC3=O)C4=O)cc2)C(C)(C)[C@H]1Oc1ccc(C#N)c(Cl)c1` (stereo not given in full), the Activity in assay [1] amounted to 25%; in assay [2] it was 0%; in assay [3] it was 63%; in assay [4] it was 70%.

Turning to `CC1(C)[C@H](NC(=O)c2ccc(NCCCCCCCNc3ccc4c(c3)C(=O)N(C3CCC(=O)NC3=O)C4=O)cc2)C(C)(C)[C@H]1Oc1ccc(C#N)c(Cl)c1` (stereo not given in full), the Activity in assay [1] is 58%; in assay [2] it was 28%; in assay [3] it was 79%; in assay [4], 62%.

Turning to `CC1(C)[C@@H](NC(=O)c2ccc(N3CCN(CC4CCN(c5ccc6c(c5)C(=O)N(C5CCC(=O)NC5=O)C6=O)CC4)CC3)cc2)C[C@@H]1Oc1ccc(C#N)c(Cl)c1` (stereo not given in full), the Activity in assay [1] is 19%; in assay [2] it was less than 5%; in assay [3], 75%; in assay [4], 90%.

`CC1(C)[C@H](NC(=O)c2ccc(NCCCCCCNc3cccc4c3C(=O)N(C3CCC(=O)NC3=O)C4=O)cc2)C(C)(C)[C@H]1Oc1ccc(C#N)c(Cl)c1` (stereo not given in full): the Activity in assay [1] amounted to 22%; in assay [2] it was 10%; in assay [3], 43%; in assay [4], 48%.

On to `CC1(C)[C@H](NC(=O)c2ccc(N3CCN(CCNc4cccc5c4C(=O)N(C4CCC(=O)NC4=O)C5=O)CC3)cc2)C(C)(C)[C@H]1Oc1ccc(C#N)c(Cl)c1` (stereo not given in full), for which the Activity is 23% in assay [1], less than 5% in assay [2], 41% in assay [3] and 32% in assay [4].

`CC1(C)[C@H](NC(=O)c2ccc(NCCCCCCCCNc3ccc4c(c3)C(=O)N(C3CCC(=O)NC3=O)C4=O)cc2)C(C)(C)[C@H]1Oc1ccc(C#N)c(Cl)c1` (stereo not given in full): the Activity was 76% in assay [1], 48% in assay [2], 82% in assay [3] and 73% in assay [4].

For the compound `CC1(C)[C@H](NC(=O)c2ccc(NCCCCCNc3cccc4c3C(=O)N(C3CCC(=O)NC3=O)C4=O)cc2)C(C)(C)[C@H]1Oc1ccc(C#N)c(Cl)c1` (stereo not given in full), the Activity is 9% in assay [1], less than 5% in assay [2], 36% in assay [3] and 38% in assay [4].

Regarding `CC1(C)[C@H](NC(=O)c2ccc(N3CCN(CC4CCN(c5ccc6c(c5)C(=O)N(C5CCC(=O)NC5=O)C6=O)CC4)CC3)cc2)C(C)(C)[C@H]1Oc1ccc(C#N)c(F)c1` (stereo not given in full), the Activity in assay [1] was 15%; in assay [2], less than 5%; in assay [3], 75%; in assay [4], 80%.

As for `N#Cc1ccc(O[C@H]2C[C@H](NC(=O)c3ccc(N4CCN(CC5CCN(c6ccc7c(c6)C(=O)N(C6CCC(=O)NC6=O)C7=O)CC5)CC4)cc3)C2)cc1Cl` (stereo not given in full), the Activity was 30% in assay [1], less than 5% in assay [2], 25% in assay [3] and 39% in assay [4].

Turning to `CC1(C)[C@H](NC(=O)c2ccc(N3CCC4(CC3)CC(Nc3ccc5c(c3)C(=O)N(C3CCC(=O)NC3=O)C5=O)C4)cc2)C(C)(C)[C@H]1Oc1ccc(C#N)c(Cl)c1` (stereo not given in full), the Activity turned out to be 16% in assay [1], 0% in assay [2], 82% in assay [3] and 88% in assay [4].

As to `CC1(C)[C@H](NC(=O)c2ccc(NCCCCNc3ccc4c(c3)C(=O)N(C3CCC(=O)NC3=O)C4=O)cc2)C(C)(C)[C@H]1Oc1ccc(C#N)c(Cl)c1` (stereo not given in full), the Activity in assay [1] was determined as 76%; in assay [2] it was 42%; in assay [3], 55%; in assay [4] it was 21%.

`CC1(C)[C@H](NC(=O)c2ccc(N3CCN(C4CC5(CCN(c6ccc7c(c6)C(=O)N(C6CCC(=O)NC6=O)C7=O)C5)C4)CC3)cc2)C(C)(C)[C@H]1Oc1ccc(C#N)c(Cl)c1` (stereo not given in full): the Activity in assay [1] came to 80%; in assay [2] it was 38%; in assay [3], 87%; in assay [4], 84%.
